This is an account of results in the M2OR odorant receptor database.

Holding throughout (details): stereoisomer not certain
The target of one experiment is T1, OR2W1 (Homo sapiens) (UniProt Q9Y3N9).
T1 sequence (whole entry): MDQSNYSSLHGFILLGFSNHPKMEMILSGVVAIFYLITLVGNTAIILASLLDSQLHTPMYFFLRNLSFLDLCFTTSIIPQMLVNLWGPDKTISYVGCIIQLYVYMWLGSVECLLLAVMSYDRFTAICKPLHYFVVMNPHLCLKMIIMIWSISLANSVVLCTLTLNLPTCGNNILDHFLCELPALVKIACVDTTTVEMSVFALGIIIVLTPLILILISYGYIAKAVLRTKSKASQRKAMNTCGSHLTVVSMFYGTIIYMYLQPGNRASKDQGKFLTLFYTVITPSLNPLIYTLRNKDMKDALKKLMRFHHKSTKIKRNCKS
The method, boiled down:
(§1)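 Values were gathered from published papers (main text and supplementary material), with extra details requested from the original authors when needed, and checked for typos and inconsistencies. Each receptor–molecule pair is called responsive (active) if the original authors judged the measured signal statistically different from baseline, and non-responsive (inactive) otherwise. Assay methods varied by source, often transient mammalian cell-line luciferase assays. Recorded details include cell line, G-protein, co-transfected protein and tags.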

The subject of experiment [1] is T2, OR2W1.
T2 sequence (whole entry): T1 sequence (whole entry) with D296N
The method, boiled down: as §1

Experiment [2] concerns T3, OR2W1.
T3 sequence (whole entry): T1 sequence (whole entry) with M81V
The method, boiled down:
as §1
The source holds these as a separate data set.

Numbering of substitutions follows the chain as printed.

For the molecule `CSSCc1ccccc1`, the “odorant receptor agonist call” value with OR2W1 (Homo sapiens), in the experiment on OR2W1 [1] and in the experiment on OR2W1 [2] was “active” each time.

As for `O=c1ccc2ccccc2o1`, the “odorant receptor agonist call” value in the experiment with OR2W1 (Homo sapiens) and with OR2W1 [1] was “active” throughout. Besides, the “odorant receptor agonist call” value in the experiment with OR2W1 [2] is “inactive”.

Take `CC(S)c1ccccc1` (stereo unspecified): the “odorant receptor agonist call” value with OR2W1 (Homo sapiens), with OR2W1 [1] and in the experiment with OR2W1 [2] was “active” throughout.

For the molecule `CCc1ccc(O)cc1`, the “odorant receptor agonist call” value in the experiment with OR2W1 (Homo sapiens), in the experiment on OR2W1 [1] and in the experiment with OR2W1 [2] was “active” in each case.

Consider `CCCCC=CC=CC=O`, for which the “odorant receptor agonist call” value with OR2W1 (Homo sapiens), with OR2W1 [1] and with OR2W1 [2] was “active” in each case.

Regarding `OCC=Cc1ccccc1`, the “odorant receptor agonist call” value in the experiment with OR2W1 (Homo sapiens), in the experiment with OR2W1 [1] and in the experiment with OR2W1 [2] was “active” throughout.

As for `CCC=CCCC=CCO`, the “odorant receptor agonist call” value with OR2W1 (Homo sapiens), in the experiment with OR2W1 [1] and with OR2W1 [2] was “active” throughout.

For the molecule `CSCc1ccccc1`, the “odorant receptor agonist call” value in the experiment with OR2W1 (Homo sapiens), in the experiment with OR2W1 [1] and in the experiment with OR2W1 [2] was “active” throughout.

Turning to `C=C1CCC2(C(C)C)CC12` (stereo unspecified), the “odorant receptor agonist call” value with OR2W1 (Homo sapiens) and in the experiment on OR2W1 [1] was “active” each time. Moreover, in the experiment on OR2W1 [2], the “odorant receptor agonist call” value is “inactive”.

In the case of `CCOC(=O)C(C)CC` (stereo unspecified), the “odorant receptor agonist call” value in the experiment with OR2W1 (Homo sapiens) and in the experiment with OR2W1 [1] was “active” in each case. In addition, in the experiment on OR2W1 [2], the “odorant receptor agonist call” value is “inactive”.

In the case of `CCc1cccc(O)c1`, the “odorant receptor agonist call” value with OR2W1 (Homo sapiens) and with OR2W1 [1] was “active” throughout. Moreover, the “odorant receptor agonist call” value in the experiment with OR2W1 [2] was “inactive”.

Turning to `CC=Cc1ccc(OC)cc1`, the “odorant receptor agonist call” value in the experiment with OR2W1 (Homo sapiens), in the experiment with OR2W1 [1] and in the experiment on OR2W1 [2] was “active” in each case.

Turning to `CCCC(S)CCO` (stereo unspecified), the “odorant receptor agonist call” value with OR2W1 (Homo sapiens) and in the experiment with OR2W1 [1] was “active” throughout. For the same molecule, the “odorant receptor agonist call” value in the experiment on OR2W1 [2] is “inactive”.

Turning to `CSSCc1ccco1`, the “odorant receptor agonist call” value with OR2W1 (Homo sapiens), in the experiment with OR2W1 [1] and in the experiment on OR2W1 [2] was “active” each time.

In the case of `c1coc(CSCc2ccco2)c1`, the “odorant receptor agonist call” value with OR2W1 (Homo sapiens), with OR2W1 [1] and with OR2W1 [2] was “active” each time.

As to `CC(C)c1ccc(C=O)cc1`, the “odorant receptor agonist call” value in the experiment with OR2W1 (Homo sapiens), with OR2W1 [1] and with OR2W1 [2] was “active” each time.

`CCCCCCC=CC=O`: the “odorant receptor agonist call” value with OR2W1 (Homo sapiens), in the experiment with OR2W1 [1] and in the experiment with OR2W1 [2] was “active” throughout.

For `CCCCCC=CC=CC=O`, the “odorant receptor agonist call” value in the experiment with OR2W1 (Homo sapiens), with OR2W1 [1] and in the experiment with OR2W1 [2] was “active” throughout.

Consider `CC(C)=CCCC(C)=CCO`, for which the “odorant receptor agonist call” value with OR2W1 (Homo sapiens) and in the experiment on OR2W1 [2] was “inactive” each time.

For `CCOC(=O)C=Cc1ccccc1`, the “odorant receptor agonist call” value with OR2W1 (Homo sapiens), with OR2W1 [1] and in the experiment on OR2W1 [2] was “active” each time.

With `CC1=CCC(C(C)(C)S)CC1` (stereo unspecified), the “odorant receptor agonist call” value with OR2W1 (Homo sapiens) and with OR2W1 [1] was “active” throughout. Besides, the “odorant receptor agonist call” value in the experiment with OR2W1 [2] is “inactive”.

In the case of `CCCCCCC1CCC(=O)O1` (stereo unspecified), the “odorant receptor agonist call” value with OR2W1 (Homo sapiens), with OR2W1 [1] and in the experiment on OR2W1 [2] was “active” throughout.

As for `CCCCCC=CCCC=O`, the “odorant receptor agonist call” value in the experiment with OR2W1 (Homo sapiens) and in the experiment with OR2W1 [1] was “active” throughout. The “odorant receptor agonist call” value with OR2W1 [2] is “inactive”.

Turning to `OCCCc1ccccc1`, the “odorant receptor agonist call” value in the experiment with OR2W1 (Homo sapiens), in the experiment with OR2W1 [1] and in the experiment on OR2W1 [2] was “active” each time.

For the molecule `COc1ccc(C)cc1O`, the “odorant receptor agonist call” value with OR2W1 (Homo sapiens) and in the experiment on OR2W1 [2] was “inactive” throughout. Moreover, in the experiment with OR2W1 [1], the “odorant receptor agonist call” value is “active”.

Turning to `CC(=O)c1cnccn1`, the “odorant receptor agonist call” value with OR2W1 (Homo sapiens) and with OR2W1 [1] was “active” throughout. Besides, the “odorant receptor agonist call” value in the experiment on OR2W1 [2] is “inactive”.

Turning to `CC(=O)OCC=Cc1ccccc1`, the “odorant receptor agonist call” value in the experiment with OR2W1 (Homo sapiens), in the experiment on OR2W1 [1] and with OR2W1 [2] was “active” in each case.

Regarding `COCCC(C)(C)S`, the “odorant receptor agonist call” value with OR2W1 (Homo sapiens) and in the experiment on OR2W1 [1] was “active” in each case. Also, the “odorant receptor agonist call” value in the experiment with OR2W1 [2] was “inactive”.

Consider `SCc1cccs1`, for which the “odorant receptor agonist call” value with OR2W1 (Homo sapiens), with OR2W1 [1] and with OR2W1 [2] was “active” each time.

Consider `CCCC(=O)OCC`, for which the “odorant receptor agonist call” value with OR2W1 (Homo sapiens), in the experiment with OR2W1 [1] and in the experiment on OR2W1 [2] was “active” throughout.

For the molecule `SCCc1ccccc1`, the “odorant receptor agonist call” value with OR2W1 (Homo sapiens), in the experiment with OR2W1 [1] and in the experiment with OR2W1 [2] was “active” each time.

Regarding `CCC(C)COC(C)=O` (stereo unspecified), the “odorant receptor agonist call” value with OR2W1 (Homo sapiens) is “inactive”. Besides, the “odorant receptor agonist call” value with OR2W1 [1] and in the experiment with OR2W1 [2] was “active” each time.

Regarding `CC(C)(S)CCOC=O`, the “odorant receptor agonist call” value in the experiment with OR2W1 (Homo sapiens), in the experiment with OR2W1 [1] and in the experiment on OR2W1 [2] was “active” in each case.

For `CCCSSCCC`, the “odorant receptor agonist call” value with OR2W1 (Homo sapiens) and with OR2W1 [1] was “active” each time. The “odorant receptor agonist call” value in the experiment on OR2W1 [2] was “inactive”.

On to `C=CC(=O)CCCCC`, for which the “odorant receptor agonist call” value with OR2W1 (Homo sapiens), with OR2W1 [1] and in the experiment with OR2W1 [2] was “active” in each case.

In the case of `CCOC(=O)C(C)C`, the “odorant receptor agonist call” value with OR2W1 (Homo sapiens) and in the experiment on OR2W1 [2] was “inactive” each time. Further, the “odorant receptor agonist call” value in the experiment with OR2W1 [1] was “active”.

In the case of `CCC=CCCC=O`, the “odorant receptor agonist call” value with OR2W1 (Homo sapiens), in the experiment with OR2W1 [1] and in the experiment on OR2W1 [2] was “active” throughout.

On to `CCOC(=O)CC(C)C`, for which the “odorant receptor agonist call” value with OR2W1 (Homo sapiens) and in the experiment on OR2W1 [1] was “active” throughout. Moreover, the “odorant receptor agonist call” value with OR2W1 [2] is “inactive”.

Regarding `CCCC(=O)OC`, the “odorant receptor agonist call” value in the experiment with OR2W1 (Homo sapiens), in the experiment with OR2W1 [1] and in the experiment on OR2W1 [2] was “active” throughout.

Turning to `CC(=O)OCCc1ccccc1`, the “odorant receptor agonist call” value with OR2W1 (Homo sapiens), in the experiment on OR2W1 [1] and with OR2W1 [2] was “active” throughout.

For `CCCC1CCCC(=O)O1` (stereo unspecified), the “odorant receptor agonist call” value in the experiment with OR2W1 (Homo sapiens) and in the experiment with OR2W1 [1] was “active” throughout. In addition, in the experiment with OR2W1 [2], the “odorant receptor agonist call” value was “inactive”.

In the case of `CCCSSSCCC`, the “odorant receptor agonist call” value in the experiment with OR2W1 (Homo sapiens) and with OR2W1 [1] was “active” in each case. Besides, the “odorant receptor agonist call” value with OR2W1 [2] is “inactive”.

For `CCCCCCCCCC(=O)OCC`, the “odorant receptor agonist call” value with OR2W1 (Homo sapiens), in the experiment with OR2W1 [1] and in the experiment on OR2W1 [2] was “active” throughout.

As to `CCC=CCCC=CC=O`, the “odorant receptor agonist call” value with OR2W1 (Homo sapiens), in the experiment on OR2W1 [1] and in the experiment on OR2W1 [2] was “active” in each case.
